ChEMBL document CHEMBL4513216, “Probing the Open Global Health Chemical Diversity Library for Multistage-Active Starting Points for Next-Generation Antimalarials” (ACS Infect Dis, 2020)

Experiment: Toxicity liver stage against HepG2, at 10uM
Type: cell-based
Design: test concentration 10 uM, cell line HepG2-A16-CD81EGFP
Conditions: human, HepG2-A16-CD81EGFP cells; read-out: INHIBITION
Procedure, shortened: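 Uninfected HepG2-A16-CD81EGFP cells, 3 × 10^3 per well, 1536-well, plated on prespotted compound at 10 μM final, parasite-free screening media added to match infected plates; puromycin 10 μM positive, DMSO 0.5% negative; run in parallel with 48 h PbLuc assay at 37 °C, 5% CO2; viability by CellTiter-Glo luminescence, normalized to controls.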

| Compound | cytotoxicity at 10 µM |
| --- | --- |
| N[C@@H]1CCCN(C(=O)Cc2c[nH]c3ccccc23)[C@H]1c1ccccc1F | 7.45% |
| CCS(=O)(=O)N1Cc2nnn(C)c2C(COCCN(C)C)C1 (stereo not given) | 1.55% |
| Cc1ccc(CN2CCN(C3CCC3)CC2CCO)o1 (stereo not given) | -2.46% |
| COc1ccc(CN2CCCN(c3cc(C(N)=O)ccn3)CC2)cc1 | 11% |
| CCC(C)(CC(=O)O)NC(=O)Cc1ccccc1Br (stereo not given) | 1.29% |
| O=c1c(=CS(=O)(=O)Nc2ccccc2)[nH]c(=O)n2cccc12 | 0.458% |
| COC(=O)CN1CCN(c2cccc(C)c2)CC1 | 3.54% |
| Cc1nccc(-c2ccccc2)c1C(=O)N1CC[C@](C)(O)[C@H](C)C1 | 3.41% |
| CCc1nc(CN2CCCC(Cn3nc(C)nc3C)C2)no1 (stereo not given) | -2.68% |
| NCc1cn(CC2CCCN(C(=O)CC3=CCCCC3)C2)nn1 (stereo not given) | 1.46% |
| CC(C)COC(=O)N1CCCN(C(=O)c2ccnc(N(C)C)c2)CC1 | -15.1% |
| CN1CC2(CCN(C(=O)c3cccc(-n4cccn4)c3)CC2)OC1=O | 4.5% |
| CCCn1nccc1NC(=O)CN1CCCC1c1c(C)nn(C)c1C (stereo not given) | -2.7% |
| CN(C)CCNC(=O)c1ccn(-c2ccc3ccccn23)n1 | -0.0395% |
| CCC(C)C(=O)N(Cc1ccccn1)C1CC1 (stereo not given) | -44.5% |
| O=C(C1CCS(=O)(=O)C1)N1CCC(=Cc2cccc(F)c2)CC1 (stereo not given) | 10.6% |
| Cn1cc(C(=O)CC2CCCN2C(=O)c2cncc3ccccc23)cn1 (stereo not given) | 4.11% |
| CCn1c(CN2CCCC2)nnc1C1CCN(Cc2ccncc2)CC1 | -0.384% |
| N#Cc1cc(Br)ccc1NC1CCN(CC(N)=O)CC1 | 5.23% |
| CCOc1ccc(Oc2cc(N)ccn2)cc1 | 2.9% |
| CNC(=O)Cn1ccc2ccc(NC(=O)C(C)C)cc21 | 0.153% |
| COc1cnc(CSc2nnc(C)s2)cc1OCC(=O)NC(C)(C)C | 9.82% |
| CO[C@H]1CCN(Cc2cccs2)[C@@H]2CN(Cc3ccncc3)C[C@H]12 | 2.31% |
| CCOCc1nc2c(c(N3CC=CC3)n1)CCN(C1CCOCC1)CC2 | -25.2% |
| Cn1cnc(S(=O)(=O)NCC2CCN(C(=O)Oc3ccccc3)CC2)c1 | -11.1% |
| Cn1ccc(C2CCCCN2C(=O)c2cccc(-n3cccn3)c2)n1 (stereo not given) | -0.874% |
| COCC1CN(C(=O)COc2ccc(C)cc2)Cc2cn(C)nc21 (stereo not given) | 2.49% |
| CCc1noc(CN(CCC2CCCCC2)CC(N)=O)n1 | 5.76% |

| Compound | cytotoxicity at 10 µM |
| --- | --- |
| O=C(O)c1ccc(CC2CCN(Cc3ccc(-c4cc[nH]n4)o3)C2)cc1 (stereo not given) | 6.37% |
| CCCNCc1cc2c(C)cc(C)cc2n2c(=O)n(C)nc12 | -3.09% |
| O=C(NCc1cccs1)[C@@H]1CC[C@@H]2[C@@H](CCN2c2ncccn2)O1 | -0.53% |
| c1ccc(CCc2n[nH]c(C3CCOC3)n2)cc1 (stereo not given) | 2.78% |
| CCc1ncncc1C(=O)NC1CCc2nc(C)cn2C1 (stereo not given) | -17.3% |
| CCOCC(O)CN1CCN(C(=O)c2ccccc2F)CC1 (stereo not given) | -2.15% |
| CCCc1cnc(C)nc1N1CCC2(CC1)CNC(=O)O2 | 44.6% |
| CC(C)CNC(=O)C1=NOC2(CCN(Cc3ccc(C(C)C)cc3)C2)C1 (stereo not given) | 32.3% |
| CC(C)(C)CN1CC[C@H](c2nnc(Cc3c[nH]c4ccccc34)o2)C1 | -3.9% |
| O=C(c1cc(C2CC2)nc2onc(-c3ccccc3)c12)N1CC[C@H](O)C1 | -40.4% |
| OCCCN1CCc2onc(C(c3ccccc3)c3ccccc3)c2C1 | -5.51% |
| CC(C)n1nccc1C(=O)N1CCC(c2nnsc2S(C)(=O)=O)CC1 | -0.88% |
| Cc1oc(C)c(C(=O)Nc2ccccn2)c1C | -9.78% |
| CS(=O)(=O)CCC(=O)NC1(c2cccc(Br)c2)CC1 | -11.1% |
| CN(C)CCOCC1CN(Cc2ccsc2)Cc2nnn(C)c21 (stereo not given) | 14.1% |
| COc1ccc(C[C@H]2CN(c3cc(OC)ncn3)CC[C@H]2OC)cc1 | 54.5% |
| CCC(C(=O)N1CCCN(CCN(C)C)CC1)N1CCCC1=O (stereo not given) | 4.38% |
| CC(=O)N(Cc1ncc(C(C)C)o1)C1CCN(Cc2ccno2)C1 (stereo not given) | -11.1% |
| CCCN1CCC(CNC(=O)C2(c3ccccc3)CCC2)C1 (stereo not given) | -6.29% |
| O=c1[nH][nH]cc1-c1ccnc(NCCCN2CCOCC2)n1 | 3.27% |
| CC(C)(O)c1cn(C[C@H]2C[C@@H]3CCN2C[C@@H]3C(=O)N2CCOCC2)nn1 | 3.49% |
| O=C(c1ccc(C(F)(F)F)cc1)N1C[C@@H](CN2CCCCC2)[C@@H](CO)C1 | 0.313% |
| COCc1ncn2c1CN(C(=O)c1cccc3cccnc13)CC2 | -19.7% |
| CCCc1cc(NCCn2cccn2)n2nccc2n1 | 0.988% |
| Cn1ccc(CS(=O)(=O)Cc2ccccc2)cc1=O | 6.02% |
| Cc1c(Cl)ccc2ccc(NC(CO)CO)nc12 | -7.78% |
| COCc1cccc(S(=O)(=O)Nc2ncc(C)s2)c1 | -8.13% |
